EBI2 antag: antagonists of human EBI2 receptor; AID 651636; P32249; EBI2 beta-arrestin recruitment, luminescence, 7a,25-OHC stimulated; inhibition, % at 5 µM; 0.81% of 360,000 active; in the data active means inhibition above about 38%;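 further: enzyme fragment complementation signal reports receptor beta-arrestin coupling in cells; 0% = agonist plus DMSO wells and 100% = wells without agonist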
Target sequence (P32249 whole entry, looked up, the tested form may be a part): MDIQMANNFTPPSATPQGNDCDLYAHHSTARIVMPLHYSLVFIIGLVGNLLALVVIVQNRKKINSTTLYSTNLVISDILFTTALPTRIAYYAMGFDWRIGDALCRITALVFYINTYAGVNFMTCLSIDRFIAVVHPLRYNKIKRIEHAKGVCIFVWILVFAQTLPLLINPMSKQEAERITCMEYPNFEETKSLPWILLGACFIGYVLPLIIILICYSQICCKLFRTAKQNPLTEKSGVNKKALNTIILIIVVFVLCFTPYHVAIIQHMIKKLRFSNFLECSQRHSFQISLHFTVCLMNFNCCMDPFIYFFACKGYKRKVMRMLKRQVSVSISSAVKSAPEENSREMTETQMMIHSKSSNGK
MPTP inh: blocks calcium-induced mitochondrial swelling; 1.4% of 360,000 active; isolated mouse mitochondria, Ca2+ swelling absorbance, 30 min; AID 602449; inhibition, % at 10 µM;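 active means inhibition of 50% or more, scaled per plate between neutral and stimulator controls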;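 further: 0% = DMSO wells given calcium and 100% = 1 mM EGTA wells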
SENP1 FRET inh: blocks the human SENP1 SUMO protease catalytic domain | 0.21% of 360,000 active | inhibition, % at 10 µM | recombinant SENP1 catalytic domain, CyPet-SUMO1-YPet FRET cleavage | Q9P0U3;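 active means inhibition at least 30% at 10 µM, raw YFP signal under a set limit, fluorescence ratio 0.5 to 1.5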;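 further: 0% = enzyme with DMSO and 100% = no enzyme wells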
Target sequence (Q9P0U3 419-644 limits assumed): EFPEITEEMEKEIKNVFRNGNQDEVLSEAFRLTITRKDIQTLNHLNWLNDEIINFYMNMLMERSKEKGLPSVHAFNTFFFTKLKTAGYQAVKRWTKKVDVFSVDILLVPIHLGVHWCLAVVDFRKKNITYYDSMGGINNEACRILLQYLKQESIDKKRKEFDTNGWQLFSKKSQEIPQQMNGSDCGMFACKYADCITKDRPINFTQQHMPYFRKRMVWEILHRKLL
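Assay system: hSENP1 catalytic domain, recombinant. Amount: SENP1 enzyme, 20 pM final. Schedule: 50 min reaction, RT, dark. Technique: FRET, CFP and YFP emission. Control set: no-enzyme wells low, DMSO-plus-enzyme wells high control.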
NR3A LBD binder: modulates the human NR3A ligand-binding domain; 2.5% of 340,000 active; Tm shift relative to glycine control, % at 25 µM; AID 1259313; NR3A LBD differential scanning fluorimetry, Tm shift; 0% = protein alone, 100% = glycine-bound protein;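 active means melting temperature shift of at least 10% of the positive control shift, at one fixed dose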
Active calls of the source: *; nt = not tested or not shown. In the library only some 4.4% were active in any assay of this set; here they are far more common.

SMILES | EBI2 antag | MPTP inh | SENP1 FRET inh | NR3A LBD binder
COc1ccc([C@H]2C[C@@H](n3cc(C4CC4)nn3)[C@H](O)CN2CC2CCCCC2)cc1 | 14 | 0 | -1 | nt
CN1CCN(/N=C/c2cccc(Cl)c2Cl)CC1 | -3 | -2 | 2 | 2
CNNC(=S)Nc1cccc(C(F)(F)F)c1 | 2 | 3 | 2 | -1
c1ccc(CSc2ccc(-c3cccs3)nn2)cc1 | 2 | 1 | -2 | 19*
CCCCOc1ccc(-c2cnc3ccccc3n2)cc1 | -1 | 6 | -5 | 22*
COc1ccc(C2NC(=O)c3ccccc3N2)cc1OC (stereo unspecified) | -6 | 1 | -1 | 1
CC(Oc1ccccc1F)C(=O)NNC(=O)C1CC(=O)N(c2ccc3c(c2)OCCO3)C1 (stereo unspecified) | 0 | 0 | 2 | 2
O=C(Nc1ccc2c(c1)oc1ccccc12)c1ccncc1 | 2 | 0 | -3 | 15*
Cc1cccc(N(Cc2ccccc2)C(=O)CN2C(=O)NC3(CCCCC3C)C2=O)c1 (stereo unspecified) | 9 | 0 | 3 | 0
CC(C)NC(=O)Nc1ccc2c(c1)C(=O)N([C@H](C)CO)C[C@H](C)[C@@H](CN(C)S(=O)(=O)c1ccccc1)O2 | 4 | 1 | 0 | 0
CCCc1nnc(NC(=O)CCC(=O)Nc2ccc(Br)cc2)s1 | -7 | -1 | 3 | 1
CCOC(=O)c1sc(NC(=O)c2c(CC)noc2C)nc1C | 4 | -1 | -7 | 19*
N#Cc1c(NC(=O)c2ccccc2)sc2c1CCCCC2 | 8 | 12 | -6 | 0
COc1ccc(C2(C(=O)Nc3ccc(C)c(C)c3)CCOCC2)cc1 | 1 | -2 | 4 | -2
CC1C(=O)N2CCCc3cc(S(=O)(=O)N4CCN(c5ccc(F)cc5)CC4)cc1c32 (stereo unspecified) | -16 | -1 | -2 | 6
O=C(CC(=O)NCc1ccccc1)NCc1ccccc1 | -3 | 0 | 2 | -1
Cc1cc2c(cc1C)CSC(c1ccc3ccccc3c1O)SC2 | 10 | 16 | -14 | 15*
COc1ccc(Cl)cc1NC(=O)c1cc(-c2ccccc2O)n[nH]1 | 43 | 21 | 2 | 24*
COc1ccccc1/C=C/C(=O)NCc1ccccn1 | 10 | 0 | 3 | -1
CCOC(=O)c1ccc(NS(=O)(=O)c2cc3c4c(c2)CCN4C(=O)CC3)cc1 | 11 | -1 | 2 | 0
Cc1ccc(C(=O)Nc2ccc(S(=O)(=O)N3CCOCC3)cc2)cc1Br | 2 | 12 | -2 | 34*
Cc1nc2c([nH]c3ccc(Br)cc32)s1 | 11 | -3 | 3 | 15*
Cc1cc(=O)oc2cc(OCCSCCN3CCCC3)ccc12 | 5 | 0 | -3 | 12*
CSc1nsc(SCC(=O)N2CCN(c3ccccc3)CC2)n1 | 0 | 2 | 3 | 11*
Cc1ccc([N+](=O)[O-])cc1-c1ccc(/C=C(\C#N)c2[nH]nc(N)c2C#N)o1 | 7 | 6 | -15 | 17*
SMILES | EBI2 antag | MPTP inh | SENP1 FRET inh | NR3A LBD binder
COC(=O)c1cc(S(=O)(=O)Nc2nn(C)c3cccc(F)c23)oc1C | 0 | 3 | 1 | -4
CN(C)S(=O)(=O)Oc1ccsc1C(=O)Nc1cccc(Cl)c1 | 1 | 0 | 1 | -12
COc1ccc(N2CCN(Cc3cc(=O)oc4ccc(Cl)cc34)CC2)cc1 | 17 | 2 | -2 | 1
Cc1ccccc1OCc1nc(-c2ccc(NC(=O)c3cccs3)cc2)no1 | 15 | 8 | 2 | 20*
Cc1ccc(OCC(=O)N2CCN(c3ccc([N+](=O)[O-])c(N4CCOCC4)c3)CC2)cc1 | 56* | 0 | 0 | -10
Cc1ccccc1NC(=S)NNc1ncc(C(F)(F)F)cc1Cl | 17 | 1 | -1 | -1
O=S(=O)(c1ccccc1)c1cnc2ccccc2c1 | 2 | -1 | 1 | -1
O=C(COC(=O)c1c2c(nc3ccccc13)/C(=C/c1cccc([N+](=O)[O-])c1)CCC2)NC1CCS(=O)(=O)C1 (stereo unspecified) | 44 | 2 | -1 | 11*
Cc1cc(-c2nc(C)c(-c3nnc(SCC(=O)Nc4cc(Cl)cc(Cl)c4)n3C)s2)no1 | 2 | 12 | -5 | -6
Cc1ccc(C)c(NC(=O)CN(C)C(=O)c2cccc(S(=O)(=O)N3CCCC3)c2)c1 | 6 | 0 | 0 | -2
O=C(/C=C/c1ccccc1)Nc1ccc2c(c1)C(=O)NC2=O | -10 | 1 | 0 | 14*
COC(=O)[C@]1(C)N[C@H](CN(C)C(=O)Nc2ccc(OC)cc2)[C@@H]2C(=O)N(C)C(=O)[C@@H]21 | -8 | -4 | 0 | 13*
COc1cc(C)ccc1OCc1cc(C(=O)N(Cc2nccn2C)C(C)C)no1 | -2 | 2 | 1 | -3
COC(=O)c1ccc(C(=O)OC)c(NC(=O)COC(=O)CC2CC3CCC2C3)c1 (stereo unspecified) | 7 | -1 | -2 | 19*
CCc1cc(C(=O)NCC(c2cccs2)N2CCOCC2)sc1C (stereo unspecified) | 1 | 2 | 1 | 0
Cc1ccc(NC(=S)NCCc2ccccc2)nc1 | 9 | 4 | 2 | 0
NS(=O)(=O)c1ccc(NC(=O)c2cc(-c3cc(Cl)ccc3O)n[nH]2)cc1 | -6 | 2 | 0 | 34*
Cc1ccc(S(=O)(=O)NC(=O)NC2=NC(C)(C)N(c3ccc(Cl)c(Cl)c3)C(N)=N2)cc1 | -4 | 0 | 0 | nt
Cc1ccc(NC(=O)CS(=O)CC(=O)NCCCc2ccccc2)cc1Cl (stereo unspecified) | -2 | -1 | -1 | -4
C=C(C)CNC(=S)NNC(=O)CCn1c2ccc(Cl)cc2c2cc(Cl)ccc21 | -7 | 10 | 0 | 27*
CCc1ccc(C(=O)Cn2ccsc2=N)cc1 | 1 | 0 | 2 | 39*
COc1ccc(Cn2c(C3CC3)nc3ccc(NC(C)=O)cc3c2=O)cc1 | 0 | 1 | 0 | -1
CC(=O)c1c(C)oc2ccc(NS(=O)(=O)c3cccs3)cc12 | 4 | -1 | 0 | 17*
COc1cc2c(cc1NC(=O)CCC(=O)O)oc1ccccc12 | 6 | -1 | 2 | -2
CC1(C)CC(=O)C2=C(C1)Nc1ccccc1NC2c1ccc(F)c(F)c1 (stereo unspecified) | 0 | 1 | 2 | -2
COCc1cc(C)nc(SCC[N+](C)(C)CC(=O)Nc2cccc(C(F)(F)F)c2)c1C#N | -4 | 10 | -1 | -3
CCCCn1nnnc1C(c1cc2ccccc2o1)N(CCC#N)Cc1ccccc1 (stereo unspecified) | 15 | 0 | 1 | nt
